Converted amounts (≈) assume the structure as drawn.
What was measured:
[1] = Prodrug conversion assessed as 1-[S]-(Chloromethyl)-5-hydroxy-3-{{5-[5-(4-methyldithio-3,3- dimethyl butyryl)indol-2-yl-carbonyl amino]indole-2-yl}carbonyl}- 1,2-dihydro-3H-benz[e]indole formation in presence of porcine mucosa alkaline phosphatase at pH 7.4; format: physicochemical; details: pig, isolated protein
[2] = Solubility of the compound in 100% buffer at pH 7 at 1.5 mg sonicated for 45 mins followed by centrifugation for 45 mins by UV/Vis spectroscopy; format: physicochemical
[3] = Solubility of the compound in 20% DMA and 80% buffer at pH 7 at 1.5 mg sonicated for 45 mins followed by centrifugation for 45 mins by UV/Vis spectroscopy; format: physicochemical
Summary of the method: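 About 1.5 mg of compound is sonicated for 45 min in pH 7.0 buffer containing 10% or 20% DMA, then centrifuged at 1400g for 45 min. Supernatant concentration is read by UV/vis at 340 nm. ε at pH 7.0 is 41500 M⁻¹ cm⁻¹ for DC1–SR₂ compounds and 34500 M⁻¹ cm⁻¹ for phosphate prodrugs.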

[4] = system: Ramos; test: Cytotoxicity against human Ramos cells assessed as cell survival after 72 hrs by clonogenic assay; format: functional, cell-based
Summary of the method: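 Cells were kept in RPMI 1640 with 10% heat-inactivated FBS at 37 °C and 6% CO₂. They were plated at 1000–5000 cells/well and exposed to 0–3 nM test agent for 72 h. Medium was then replaced and colonies grew for 7–10 days in total after plating. Colonies were fixed and stained with 0.2% crystal violet in 10% formalin/PBS, then counted. Surviving fraction = colonies in treated wells / colonies in control wells; IC₅₀ was taken from this.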

[5] = system: Ramos; test: Cytotoxicity against human Ramos cells assessed as cell survival after 72 hrs in presence of bovine alkaline phosphatase by clonogenic assay; format: functional, cell-based
Summary of the method: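 Clonogenic assay: cells in RPMI 1640 with 10% heat-inactivated FBS were plated at 1000–5000 cells/well. Test agent (0–3 nM) was combined with alkaline phosphatase from bovine liver, and cells were exposed for 72 h. Colonies then grew for 7–10 days after plating and were stained with 0.2% crystal violet in 10% formalin/PBS. Surviving fraction is relative to untreated control wells.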

[6] = Prodrug activation assessed as enzyme-mediated compound dephosphorylation in presence of bovine kidney alkaline phosphatase P4653 at pH 7.4 by HPLC; details: cattle, isolated protein
[7] = Prodrug activation assessed as enzyme-mediated compound dephosphorylation in presence of porcine kidney alkaline phosphatase P4439 at pH 7.4 by HPLC; details: pig, isolated protein
[8] = Prodrug activation assessed as enzyme-mediated compound dephosphorylation in presence of rabbit intestine alkaline phosphatase P2256 at pH 7.4 by HPLC; details: isolated protein
[9] = Prodrug activation assessed as enzyme-mediated compound dephosphorylation in presence of human placenta alkaline phosphatase from P3895 at pH 7.4 by HPLC; details: isolated protein
[10] = Solubility in toluene at 1.5 mg sonicated for 45 mins followed by centrifugation for 45 mins by UV/Vis spectroscopy; format: physicochemical; details: 0.75 h
Summary of the method: (§1)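 Solid compound (~1.5 mg) in the stated solvent was sonicated 45 min, then centrifuged at 1400g for 45 min. The supernatant concentration was read by UV/vis at 340 nm, using ε = 41500 M⁻¹ cm⁻¹ for the free phenols and 34500 M⁻¹ cm⁻¹ for the phosphate prodrugs (pH 7.0 values).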

[11] = Solubility in ethyl acetate at 1.5 mg sonicated for 45 mins followed by centrifugation for 45 mins by UV/Vis spectroscopy; format: physicochemical; details: 0.75 h; summary of the method: as §1
[12] = Solubility in DMF at 1.5 mg sonicated for 45 mins followed by centrifugation for 45 mins by UV/Vis spectroscopy; format: physicochemical; details: 0.75 h; summary of the method: as §1
[13] = Solubility in water containing 5% THF at 1.5 mg sonicated for 45 mins followed by centrifugation for 45 mins by UV/Vis spectroscopy; format: physicochemical; details: 0.75 h
[14] = Stability of the compound in 5 % DMA assessed as cyclopropyl ring formation incubated for 1 yr at room temperature at pH 7 by HPLC analysis; format: physicochemical; details: buffer, pH 7, 8766 h
Summary of the method: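 Phosphate prodrug is stored for one year at room temperature in phosphate buffer containing 5% DMA at pH ~7. Conversion to the ring-closed cyclopropyl form is monitored by HPLC.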

[15] = Prodrug activation assessed as enzyme-mediated compound dephosphorylation in presence of wheat germ acid phosphatase Sigma P3627 at pH 7.4 by HPLC; details: isolated protein
[16] = Prodrug conversion assessed as 1-[S]-(Chloromethyl)-5-hydroxy-3-{{5-[5-(3-methyldithiopropionyl)indol-2-yl-carbonyl amino]indole-2-yl}- carbonyl}-1,2-dihydro-3H-benz[e]indole formation in presence of bovine kidney alkaline phosphatase at pH 7.4; format: physicochemical; details: cattle, isolated protein
[17] = Prodrug conversion assessed as 1-[S]-(Chloromethyl)-5-hydroxy-3-{{5-[5-(4-methyldithio-3,3- dimethyl butyryl)indol-2-yl-carbonyl amino]indole-2-yl}carbonyl}- 1,2-dihydro-3H-benz[e]indole formation in presence of bovine liver alkaline phosphatase at pH 7.4; format: physicochemical; details: cattle, isolated protein
[18] = Prodrug conversion assessed as 1-[S]-(Chloromethyl)-5-hydroxy-3-{{5-[5-(4-methyldithio-3,3- dimethyl butyryl)indol-2-yl-carbonyl amino]indole-2-yl}carbonyl}- 1,2-dihydro-3H-benz[e]indole formation in presence of bovine kidney alkaline phosphatase at pH 7.4; format: physicochemical; details: cattle, isolated protein
[19] = Prodrug conversion assessed as 1-[S]-(Chloromethyl)-5-hydroxy-3-{{5-[5-(4-methyldithio-3,3- dimethyl butyryl)indol-2-yl-carbonyl amino]indole-2-yl}carbonyl}- 1,2-dihydro-3H-benz[e]indole formation in presence of rabbit intestine alkaline phosphatase at pH 7.4; format: physicochemical; details: in vitro
[20] = Prodrug conversion assessed as 1 - [ S ] - ( Ch l o r ome t h y l ) - 5 - h y d r o x y - 3 - { { 5 - [ 5 - ( 3 -methyldithiopropionyl)indol-2-yl-carbonyl amino]indole-2-yl}- carbonyl}-1,2-dihydro-3H-benz[e]indole formation in presence of rabbit intestine alkaline phosphatase at pH 7.4; format: physicochemical; details: in vitro
[21] = Prodrug conversion assessed as 1 - [ S ] - ( Ch l o r ome t h y l ) - 5 - h y d r o x y - 3 - { { 5 - [ 5 - ( 3 -methyldithiopropionyl)indol-2-yl-carbonyl amino]indole-2-yl}- carbonyl}-1,2-dihydro-3H-benz[e]indole formation in presence of porcine mucosa alkaline phosphatase at pH 7.4; format: physicochemical; details: pig, isolated protein

| Drug metabolism [1] | solubility at 0.75 h [2] [µM] | solubility at 0.75 h [3] [µM] | Drug metabolism [6] | Drug metabolism [7] | Drug metabolism [8] | Drug metabolism [9] | solubility [10] | solubility [11] | solubility [12] | solubility [13] | Drug degradation [14] [%] | Drug metabolism [15] | Drug metabolism [16] | SMILES | IC50 [4] [nM] | IC50 [5] [nM] | further results |
| --- | --- | --- | --- | --- | --- | --- | --- | --- | --- | --- | --- | --- | --- | --- | --- | --- | --- |
| Active | 19 (≈ 15.3 µg/mL) | > 6000 | Active | Active | Active | Active | Insoluble | Insoluble | soluble | soluble | 3 | Active | Active | CSSC(C)(C)CCC(=O)Nc1ccc2[nH]c(C(=O)Nc3ccc4[nH]c(C(=O)N5C[C@@H](CCl)c6c5cc(OP(=O)(O)O)c5ccccc65)cc4c3)cc2c1 | 2 | 0.09 | Drug metabolism [17]: Active; Drug metabolism [18]: Active; Drug metabolism [19]: Active |
| Active | 19 (≈ 14.5 µg/mL) | > 6000 | Active | Active | Active | Active | Insoluble | Insoluble | soluble | soluble | 3 | Active | Active | CSSCCC(=O)Nc1ccc2[nH]c(C(=O)Nc3ccc4[nH]c(C(=O)N5C[C@@H](CCl)c6c5cc(OP(=O)(O)O)c5ccccc65)cc4c3)cc2c1 | 1.9 | 0.08 | Drug metabolism [20]: Active; Drug metabolism [21]: Active |

Source: ChEMBL document CHEMBL2157989, “Synthesis and biological evaluation of antibody conjugates of phosphate prodrugs of cytotoxic DNA alkylators for the targeted treatment of cancer” (J Med Chem, 2012)
